Compounds with a hit are over-represented: about 6.4% of the library has one in this group of screens.
H69AR inhibit: growth inhibitors of human H69AR lung tumor cells; AID 598; viability, % at 10 µM; H69AR lung tumor viability, ATP luminescence, 72 h; hits give low values; hit rate 6% among 85,000;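 active = viability at or below 40%; inactive = viability above 40%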;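 also: multidrug resistant small cell line overexpressing MRP-1 efflux transporter; 100% = mean luminescence of untreated control wells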
E coli WT exp: growth inhibitors of E. coli BW25113 wild type. hit rate 0.15% among 98,000. AID 710. OD600 absorbance. growth inhibition, % at 100 µM;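 active = growth inhibition above about 50% at one test dose, limit read from the data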;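 also: growth measured after 20 h incubation at 37 °C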
HUVEC prolif 384: blocks proliferation of human endothelial cells. HUVEC proliferation, CellTiter-Glo luminescence, 72 h; hits give low values. viability, % at 10 µM (by protocol). hit rate 1.1% among 86,000;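 active = viability at or below 30%; inactive = viability above 30%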;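 also: 100% = median luminescence of DMSO-only cell control wells on each plate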
Ecoli tolC: growth inhibitors of E. coli BW25113 tolC mutant; OD615; growth inhibition, % at 10 µM (by protocol); hit rate 2.2% among 65,000;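 active = growth inhibition at or above a cutoff equal to the mean over every tested compound plus 3 SD, cut at about 60% in these data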;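 also: growth measured after 20 h incubation at 37 °C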
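Test system: tolC-deleted E. coli BW25113 | Medium: LB with kanamycin 50 µg/mL | Compound dosing: Single concentration, 10 µM final per compound | Schedule: 37 °C, 20 h exposure | Measured by: OD at 615 nm | Evaluation: Percent growth inhibition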
Fibroblast inh: blocks proliferation of human lung fibroblasts; LL 47 human lung fibroblast viability, ATP luminescence; hits give low values; viability, % at 10 µM; hit rate 1.1% among 85,000; AID 719;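 active = viability at or below 50% in the single dose screen; inactive = viability above 50%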;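 also: compound exposure lasted 72 h before the ATP readout; 100% = median luminescence of untreated cell-only wells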
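material = human LL 47 lung fibroblast cells | dosing = compounds added from tenfold dosing solution, 0.1% DMSO final | timing = overnight cell rest, 72 h compound treatment at 37 °C | measured by = CellTiter-Glo luminescence measuring cellular ATP | evaluation = % viability versus median cells-only luminescence | control set = cell-only wells, no compound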
Jurkat tox 60K: reduces viability or proliferation of Jurkat cells; AID 463; Jurkat E6.1 viability, ATP luminescence, 48 h; inhibition, % at 4 µM; hit rate 1.2% among 56,000;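 active = inhibition above the mean inhibition of all tested compounds plus 3 SD, cut at about 28% in these data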
* = called active by the depositor; x = no result given.

SMILES	H69AR inhibit	E coli WT exp	HUVEC prolif 384	Ecoli tolC	Fibroblast inh	Jurkat tox 60K
Cc1cc(C)nc(SC2=CS(=O)(=O)c3ccccc32)n1	5.8*	-2	94	-1	58	12
COc1ccc(NC(=O)c2ccc(S(=O)(=O)N3CCOCC3)cc2)c(OC)c1	95	2	85	-8	103	-2
CCN(CC)S(=O)(=O)c1ccc(N2CCN(S(=O)(=O)c3ccccc3C#N)CC2)nc1	38*	-10	92	x	92	x
CCCC(=O)Nc1ccc(C(=O)n2nnc3ccccc32)cc1	86	-11	87	-13	106	0
O=C(Cn1c(SCC(=O)N2CCc3ccccc32)nc2ccccc21)NC1CCCC1	29*	x	76	x	103	x
O=C(CSc1nnc(COc2ccc(F)cc2)o1)N1c2ccccc2CCc2ccccc21	1.9*	-7	109	31	84	19
O=C(NS(=O)(=O)c1ccc(NC(=O)C2CCCO2)cc1)c1ccccc1 (centres undefined)	86	-10	94	-11	107	2
Cn1c(-c2sc3cc(C(F)(F)F)cnc3c2-c2cccnc2)n[nH]c1=S	32*	5	105	x	100	x
CCOC(=O)C1CCCN(Cc2nc(N)nc(Nc3ccccc3OC)n2)C1 (centres undefined)	51	11	113	9	93	6
CC1=C(/C=C/C(=O)O)C(C)(C)CCC1	98	9	90	x	100	x
COc1ccccc1N(CC(=O)Nc1ccccc1C)S(C)(=O)=O	91	x	89	5	93	-4
c1ccc(-c2nc(-n3ccnc3)nc(-n3ccnc3)n2)cc1	50	-6	87	39	68	2
COc1ccc(-n2c(C)nc3c(cnn3-c3ccc(Cl)cc3)c2=O)cc1	68	-2	77	75*	94	4
O=C(Cc1cccs1)NCC1CCCO1 (centres undefined)	86	-3	91	-36	109	7
CCOC(=O)c1c(NS(=O)(=O)c2cccc(OC)c2)sc2c1CCC2	87	8	74	79*	100	6
COc1cc2nc(SCC(=O)NCc3ccco3)n(Cc3ccc(Cl)cc3)c(=O)c2cc1OC	x	x	x	-6	x	x
Cc1ccc2c(C(=O)CN3CCC4(CC3)OCCO4)c(C)[nH]c2c1	x	-11	x	x	x	x
CCOC(=O)c1ccc(Nc2nc(C(=O)OCC)nc3ccccc23)cc1	38*	-5	70	x	103	x
CCN(CC)S(=O)(=O)c1ccc2oc(C(=O)O)c(C)c2c1	97	0	99	-6	90	-3
COc1ccccc1N1CCN(C(=O)c2ccc(Cl)c(S(=O)(=O)NCc3ccco3)c2)CC1	23*	-7	55	x	68	x
COc1ccc(OC)c(S(=O)(=O)N2CCC(C(=O)N3CCc4ccccc4C3)CC2)c1	36*	-2	86	16	97	0
Cc1cc(C)c2nc(SCC(=O)N3CC(=O)Nc4ccccc43)c(C#N)cc2c1	24*	x	43	x	63	x
Cc1cc(NCCCN2CCOCC2)n2ncc(-c3ccc(Cl)cc3)c2n1	24*	-2	63	-15	46*	2
CCn1cc(C(=O)Nc2ccc3c(c2)OCCO3)c2cc(OC)c(OC)cc2c1=O	75	-20	96	-5	103	0
CN(C)c1nc(C(=O)Nc2ccccc2)nc(N(C)C)n1	x	-3	x	9	x	0
SMILES	H69AR inhibit	E coli WT exp	HUVEC prolif 384	Ecoli tolC	Fibroblast inh	Jurkat tox 60K
COc1ccc(/C=C/C(=O)c2ccccc2O)cc1CN1CCOCC1	x	1	x	x	x	x
CCOC(=O)N1CCN(S(=O)(=O)c2ccc(C(=O)Nc3sc4c(c3C#N)CCC4)cc2)CC1	28*	-11	47	-23	84	0
Cc1ccc(-n2ncc(C(=O)N3CCc4ccccc4C3)c2NC(=O)c2ccco2)cc1C	26*	x	87	-9	103	3
O=[N+]([O-])c1ccc(Oc2cccc(F)c2)c2ccncc12	34*	9	62	x	65	x
Nc1ccc(N2CCN(C(=O)c3ccco3)CC2)cc1	72	6	98	x	92	x
Cc1ccccc1Nc1nc(N)nc(CSc2nnc(-c3ccccc3)n2C)n1	76	7	99	x	98	x
CCN1CCN(c2cc(-c3ccccc3)nc3cc(-c4cccc(F)c4)nn23)CC1	41	x	22*	x	90	x
COc1ccc(OC)c(S(=O)(=O)N2CCN(c3c(C)cccc3C)CC2)c1	101	-8	108	65*	99	-2
CN1CC(c2ccccc2)C2(SC(=S)N(Cc3ccco3)C2=O)C12C(=O)Nc1ccccc12 (centres undefined)	1.6*	-10	50	x	93	x
Cc1cc(C)n(-c2nc(-c3ccc(Cl)cc3)cs2)n1	88	-9	99	x	87	x
Brc1ccc(-c2csc(N3CCc4ccccc4C3)n2)cc1	x	-18	x	x	x	x
CC(C)(C)NS(=O)(=O)c1ccc(OCC(=O)Nc2ccc3c(c2)OCCO3)cc1	88	-3	104	5	93	x
Cc1c(C(=O)NCc2ccccc2)oc2ccc(S(=O)(=O)N3CCCC3)cc12	56	-5	60	17	89	11
Cc1ccccc1NC(=O)CSc1nc(N)c(C#N)c(-c2cccs2)c1C#N	27*	-2	59	12	55	0
O=C(c1ccco1)N1CCN(c2ccccc2F)CC1	103	-3	98	x	109	x
O=c1c(/C=C(\O)c2ccccc2)nc2ccccc2n1-c1ccccc1	39*	-8	112	x	104	x
COc1ccc(N2CN=C3SCC(=O)N3C2)cc1	71	x	78	x	101	x
CCOC(=O)c1c(NC(=O)C2CCCO2)sc(C(=O)OC(C)(C)C)c1C (centres undefined)	10*	-12	72	x	85	x
CCC1CCc2c(sc(NC(=O)c3ccoc3C)c2C(N)=O)C1 (centres undefined)	35*	-3	62	12	88	8
O=C(O)/C=C/c1ccccc1Oc1ccccc1	x	2	x	x	x	x
CC(C)c1nc(SCc2c(F)cccc2Cl)c2c(=O)n(C)c(=O)n(C)c2n1	38*	-12	56	17	83	-8
O=C(Nc1ccc(F)cc1)N1CCN(c2nc3ccccc3s2)CC1	76	5	114	31	91	10
N=c1c2c(-c3ccccc3)c(-c3ccccc3)n(Cc3ccco3)c2ncn1CCO	17*	x	42	x	50	x
Cc1ccc(S(=O)(=O)Cn2nnnc2C(C(C)C)N2CCN(c3nc4ccccc4s3)CC2)cc1 (centres undefined)	27*	x	85	x	92	x
Cc1cccc(C)c1NC(=O)CC(NCc1ccco1)C(=O)O (centres undefined)	91	7	98	-14	93	-4
CCc1cc2cc(C)ccc2nc1SCC(=O)N1CCN(C(=O)c2ccco2)CC1	72	-15	77	40	104	2
CN(C)S(=O)(=O)c1ccc2nc(NC(=O)c3cccnc3)sc2c1	89	0	86	7	96	7
